Measured values as given in ChEMBL document CHEMBL1137580, “Synthesis, potency, and in vivo profiles of quinoline containing histamine H3 receptor inverse agonists” (J Med Chem, 2007).
Values after ≈ are worked out from the molar mass of the structure shown. Active and inactive are the calls of the source. The rule behind the calls is not given here.

Columns and labels:
[1] = test system: Brain; assay: Drug level in mouse brain at 1 mg/kg, ip; assay type: ADME, organism-based; parameters: dose 1 mg/kg, route intraperitoneal; details: in vivo
Procedure, shortened: (§1)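 Mice dosed i.p. at 1 mg/kg; brain and blood sampled 1 h after dosing, concentrations by HPLC-MS; n ≥ 3, SEM <11% of mean unless stated.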

[2] = Half life in rat at 1 mg/kg, iv; assay type: ADME, organism-based; parameters: dose 1 mg/kg, route intravenous; details: in vivo
[3] = Clearance in rat at 1 mg/kg, iv; assay type: ADME, organism-based; parameters: dose 1 mg/kg, route intravenous; details: in vivo
[4] = Oral bioavailability in rat at 1 mg/kg; assay type: ADME, organism-based; details: in vivo
Procedure, shortened: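 Oral dosing in rats at 1 mg/kg, n = 3 animals; F (%) given as mean, SEM <20% of mean unless stated.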

[5] = test system: Rattus norvegicus; assay: Volume of distribution in rat at 1 mg/kg, iv; assay type: ADME, organism-based; parameters: dose 1 mg/kg, route intravenous; details: in vivo
[6] = Ratio of drug level in brain to blood in mouse at 1 mg/kg, ip; assay type: ADME, organism-based; parameters: dose 1 mg/kg, route intraperitoneal; procedure, shortened: as §1
[7] = test system: Rattus norvegicus; assay: Memory enhancing effect in ip dosed adult rat by social recognition memory method; assay type: functional, organism-based
Procedure, shortened: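 Adult rat explores a juvenile 5 min, separated 2 h, re-exposed 5 min; compound or saline i.p. right after first exposure; investigation ratio (second/first time); ciproxifan 1 mg/kg standard; n ≥ 12, Dunnett's post hoc, P < 0.05; efficacious doses in mg/kg.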

[8] = Protein binding in rat plasma; assay type: ADME, cell-free; details: read-out: PPB (converted)
[9] = Ratio of drug level in brain to blood in rat at 1 mg/kg, iv; assay type: ADME, organism-based; parameters: dose 1 mg/kg, route intravenous
Procedure, shortened: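 Rats given 1 mg/kg i.v.; brain and plasma concentrations measured 1 h after dosing by HPLC-MS, and the brain-to-plasma ratio was taken from these; n ≥ 3 animals.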

[10] = Protein binding in dog plasma; assay type: ADME, cell-free, Canis lupus familiaris; details: read-out: PPB (converted)
[11] = Protein binding in monkey plasma; assay type: ADME, cell-free, Macaca mulatta; details: rhesus monkey, read-out: PPB (converted)
[12] = test system: Brain; assay: Drug level in rat brain at 1 mg/kg, iv; assay type: ADME, organism-based; parameters: dose 1 mg/kg, route intravenous; details: in vivo
Procedure, shortened: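 Rats dosed i.v. at 1 mg/kg; brain concentration measured 1 h post-dose by HPLC-MS; n ≥ 3, SEM <11% of mean unless stated.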

[13] = Photostability of the UV light irradiated compound; assay type: ADME
[14] = test system: Rattus norvegicus; assay: Memory enhancing effect in ip dosed adult rat by five trial inhibitory avoidance method; assay type: functional, organism-based
[15] = biological target: T1, Cytochrome P450 2A6 (Homo sapiens, UniProt P11509); assay: Inhibition of CYP2A6 at 10 to 20 uM; assay type: ADME
T1 sequence (P11509 whole entry): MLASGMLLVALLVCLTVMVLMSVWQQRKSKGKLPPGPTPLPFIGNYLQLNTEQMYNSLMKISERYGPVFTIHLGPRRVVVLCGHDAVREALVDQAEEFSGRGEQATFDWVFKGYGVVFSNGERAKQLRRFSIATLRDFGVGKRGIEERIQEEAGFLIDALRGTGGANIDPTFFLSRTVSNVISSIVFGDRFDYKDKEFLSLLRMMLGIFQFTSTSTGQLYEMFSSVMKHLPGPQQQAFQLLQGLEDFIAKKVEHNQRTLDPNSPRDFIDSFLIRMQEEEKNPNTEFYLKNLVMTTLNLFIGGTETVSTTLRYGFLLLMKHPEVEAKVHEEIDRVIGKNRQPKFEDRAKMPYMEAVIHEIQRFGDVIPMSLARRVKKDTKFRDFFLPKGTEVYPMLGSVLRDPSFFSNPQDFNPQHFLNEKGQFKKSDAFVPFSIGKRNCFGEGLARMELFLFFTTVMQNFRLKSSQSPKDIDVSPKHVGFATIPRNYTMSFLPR

[16] = Bioavailability in dog; assay type: ADME, organism-based, Canis lupus familiaris; details: in vivo
[17] = test system: Rattus norvegicus; assay: CNS toxicity assessed as hypoactivity in rat at 9.4 mg/kg; assay type: organism-based; parameters: dose 9.4 mg/kg; details: in vivo
[18] = biological target: Cytochrome P450 2C9 (Homo sapiens, UniProt P11712); assay: Inhibition of CYP2C9 at 10 to 20 uM; assay type: ADME
Cytochrome P450 2C9, sequence (P11712 whole entry): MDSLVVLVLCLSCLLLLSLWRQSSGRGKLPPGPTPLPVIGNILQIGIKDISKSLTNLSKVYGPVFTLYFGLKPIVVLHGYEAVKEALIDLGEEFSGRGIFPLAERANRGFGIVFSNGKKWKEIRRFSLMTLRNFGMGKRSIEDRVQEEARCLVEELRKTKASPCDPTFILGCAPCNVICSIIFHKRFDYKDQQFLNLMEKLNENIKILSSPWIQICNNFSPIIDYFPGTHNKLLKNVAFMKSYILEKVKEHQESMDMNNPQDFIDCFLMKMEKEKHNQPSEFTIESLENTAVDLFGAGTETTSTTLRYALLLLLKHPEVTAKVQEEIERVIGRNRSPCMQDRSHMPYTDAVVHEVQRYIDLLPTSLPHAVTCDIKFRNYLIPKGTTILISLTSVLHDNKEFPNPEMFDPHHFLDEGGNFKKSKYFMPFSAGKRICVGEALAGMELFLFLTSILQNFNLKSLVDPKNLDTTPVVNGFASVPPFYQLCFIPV

[19] = species: Homo sapiens; assay: Inhibition of human sigma receptor at 10 uM
[20] = biological target: T2, Cytochrome P450 1A2 (Homo sapiens, UniProt P05177); assay: Inhibition of CYP1A2 at 10 to 20 uM; assay type: ADME
T2 sequence (P05177 whole entry): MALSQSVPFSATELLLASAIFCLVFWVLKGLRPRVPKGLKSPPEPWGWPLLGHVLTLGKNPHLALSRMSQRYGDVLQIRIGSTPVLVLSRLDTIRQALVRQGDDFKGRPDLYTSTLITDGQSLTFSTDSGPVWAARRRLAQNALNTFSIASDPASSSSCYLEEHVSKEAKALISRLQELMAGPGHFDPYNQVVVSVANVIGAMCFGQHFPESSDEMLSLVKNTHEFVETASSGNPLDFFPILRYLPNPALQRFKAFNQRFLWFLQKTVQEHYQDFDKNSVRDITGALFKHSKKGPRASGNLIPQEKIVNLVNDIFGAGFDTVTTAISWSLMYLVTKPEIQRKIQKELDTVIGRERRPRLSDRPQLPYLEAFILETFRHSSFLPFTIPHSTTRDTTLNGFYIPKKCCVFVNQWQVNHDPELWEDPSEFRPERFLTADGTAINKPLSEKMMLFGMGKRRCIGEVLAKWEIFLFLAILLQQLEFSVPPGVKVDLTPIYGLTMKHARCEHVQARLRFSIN

[21] = Solubility in water at pH 7; assay type: physicochemical
[22] = biological target: Cytochrome P450 2E1 (Homo sapiens, UniProt P05181); assay: Inhibition of CYP2E1 at 10 to 20 uM; assay type: ADME
Cytochrome P450 2E1, sequence (P05181 whole entry): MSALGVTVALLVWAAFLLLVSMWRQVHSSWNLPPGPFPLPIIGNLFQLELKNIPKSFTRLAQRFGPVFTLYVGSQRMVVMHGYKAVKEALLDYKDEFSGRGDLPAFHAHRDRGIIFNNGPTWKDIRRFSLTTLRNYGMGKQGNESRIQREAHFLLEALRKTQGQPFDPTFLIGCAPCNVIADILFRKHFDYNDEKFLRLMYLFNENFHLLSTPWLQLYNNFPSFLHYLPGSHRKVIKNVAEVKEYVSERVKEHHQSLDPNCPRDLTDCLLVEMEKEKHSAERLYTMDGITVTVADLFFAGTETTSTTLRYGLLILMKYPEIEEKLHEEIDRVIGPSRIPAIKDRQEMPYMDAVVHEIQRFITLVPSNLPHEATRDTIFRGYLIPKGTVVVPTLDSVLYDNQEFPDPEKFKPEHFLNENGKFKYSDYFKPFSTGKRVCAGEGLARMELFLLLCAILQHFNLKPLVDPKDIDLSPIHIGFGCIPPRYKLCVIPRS

[23] = biological target: Cytochrome P450 3A4 (Homo sapiens, UniProt P08684); assay: Inhibition of CYP3A4 at 10 to 20 uM; assay type: ADME
Cytochrome P450 3A4, sequence (P08684 whole entry): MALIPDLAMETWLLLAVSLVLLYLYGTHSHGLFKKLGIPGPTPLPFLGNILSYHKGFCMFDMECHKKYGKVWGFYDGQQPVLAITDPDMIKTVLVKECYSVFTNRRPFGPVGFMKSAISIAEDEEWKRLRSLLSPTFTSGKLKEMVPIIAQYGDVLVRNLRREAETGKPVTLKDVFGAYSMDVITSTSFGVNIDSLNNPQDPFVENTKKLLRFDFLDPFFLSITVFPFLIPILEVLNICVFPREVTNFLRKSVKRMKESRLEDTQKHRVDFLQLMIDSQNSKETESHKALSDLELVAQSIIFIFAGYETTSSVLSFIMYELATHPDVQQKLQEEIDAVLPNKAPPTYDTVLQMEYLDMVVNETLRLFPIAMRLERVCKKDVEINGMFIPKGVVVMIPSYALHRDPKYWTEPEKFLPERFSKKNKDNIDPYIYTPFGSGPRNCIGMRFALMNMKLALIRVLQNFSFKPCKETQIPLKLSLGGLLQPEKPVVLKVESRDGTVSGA

[24] = biological target: Cytochrome P450 2D6 (Homo sapiens, UniProt P10635); assay: Inhibition of CYP2D6 at 10 to 20 uM; assay type: ADME
Cytochrome P450 2D6, sequence (P10635 whole entry): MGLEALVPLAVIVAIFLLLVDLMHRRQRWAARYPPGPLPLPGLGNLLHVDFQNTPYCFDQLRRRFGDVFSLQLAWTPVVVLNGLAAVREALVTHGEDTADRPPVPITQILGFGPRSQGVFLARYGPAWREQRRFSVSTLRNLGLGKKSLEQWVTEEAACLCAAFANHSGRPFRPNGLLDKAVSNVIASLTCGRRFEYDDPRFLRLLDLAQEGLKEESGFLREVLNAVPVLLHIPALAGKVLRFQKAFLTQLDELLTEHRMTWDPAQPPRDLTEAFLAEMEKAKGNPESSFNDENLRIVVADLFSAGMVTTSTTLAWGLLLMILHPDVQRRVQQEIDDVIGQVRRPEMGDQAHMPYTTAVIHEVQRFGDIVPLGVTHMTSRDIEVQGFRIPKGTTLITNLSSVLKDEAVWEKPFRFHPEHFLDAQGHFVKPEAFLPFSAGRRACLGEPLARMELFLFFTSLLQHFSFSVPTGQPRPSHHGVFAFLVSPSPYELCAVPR

[25] = test system: Rattus norvegicus; assay: Memory enhancing effect in ip dosed rat by five trial inhibitory avoidance method at 3 mg/kg; assay type: functional, organism-based; parameters: dose 3 mg/kg
[26] = test system: Plasma; assay: Drug level in rat plasma at 0.1 mg/kg; assay type: ADME, organism-based; parameters: dose 0.1 mg/kg; details: in vivo
[27] = biological target: Cytochrome P450 2C19 (Homo sapiens, UniProt P33261); assay: Inhibition of CYP2C19 at 10 to 20 uM; assay type: ADME
Cytochrome P450 2C19, sequence (P33261 whole entry): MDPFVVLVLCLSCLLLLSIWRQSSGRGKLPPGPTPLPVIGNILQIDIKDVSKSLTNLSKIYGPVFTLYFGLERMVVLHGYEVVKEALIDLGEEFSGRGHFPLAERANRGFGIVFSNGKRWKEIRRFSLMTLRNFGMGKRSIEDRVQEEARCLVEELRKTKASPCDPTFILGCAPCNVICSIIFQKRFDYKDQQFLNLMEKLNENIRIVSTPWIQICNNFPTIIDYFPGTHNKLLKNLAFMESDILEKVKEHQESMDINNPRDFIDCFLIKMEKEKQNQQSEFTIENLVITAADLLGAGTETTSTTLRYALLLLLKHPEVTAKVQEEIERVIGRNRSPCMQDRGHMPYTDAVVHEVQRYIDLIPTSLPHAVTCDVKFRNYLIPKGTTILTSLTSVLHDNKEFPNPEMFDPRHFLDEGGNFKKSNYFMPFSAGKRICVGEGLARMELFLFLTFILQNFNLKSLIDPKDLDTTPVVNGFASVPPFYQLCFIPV

[28] = test system: Rattus norvegicus; assay: CNS toxicity assessed as hypoactivity in rat at 2.8 mg/kg; assay type: organism-based; parameters: dose 2.8 mg/kg; details: in vivo
[29] = test system: Rattus norvegicus; assay: CNS toxicity assessed as piloerection in rat at 2.8 mg/kg; assay type: organism-based; parameters: dose 2.8 mg/kg; details: in vivo
[30] = test system: Plasma; assay: Drug level in rat plasma at 0.3 mg/kg; assay type: ADME, organism-based; parameters: dose 0.3 mg/kg; details: in vivo
[31] = biological target: L-type calcium channel (Homo sapiens, UniProt O60840+Q01668+Q13698+Q13936); assay: Inhibition of human L-type calcium channel at 10 uM
[32] = biological target: T3, Adenosine receptor A3 (Homo sapiens) (UniProt P0DMS8); assay: Inhibition of human adenosine A3 receptor at 10 uM
T3 sequence (whole entry): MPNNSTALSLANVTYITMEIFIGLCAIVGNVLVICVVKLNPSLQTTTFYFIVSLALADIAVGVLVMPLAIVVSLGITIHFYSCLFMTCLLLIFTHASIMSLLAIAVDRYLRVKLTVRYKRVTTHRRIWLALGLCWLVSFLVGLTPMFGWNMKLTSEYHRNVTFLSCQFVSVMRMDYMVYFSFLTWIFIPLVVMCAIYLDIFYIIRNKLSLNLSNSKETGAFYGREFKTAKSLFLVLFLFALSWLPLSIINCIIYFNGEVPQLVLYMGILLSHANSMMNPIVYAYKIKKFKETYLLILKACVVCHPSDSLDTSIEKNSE

[33] = biological target: T4, Muscarinic acetylcholine receptor M4 (Homo sapiens) (UniProt P08173); assay: Inhibition of human muscarinic M4 receptor at 10 uM
T4 sequence (whole entry): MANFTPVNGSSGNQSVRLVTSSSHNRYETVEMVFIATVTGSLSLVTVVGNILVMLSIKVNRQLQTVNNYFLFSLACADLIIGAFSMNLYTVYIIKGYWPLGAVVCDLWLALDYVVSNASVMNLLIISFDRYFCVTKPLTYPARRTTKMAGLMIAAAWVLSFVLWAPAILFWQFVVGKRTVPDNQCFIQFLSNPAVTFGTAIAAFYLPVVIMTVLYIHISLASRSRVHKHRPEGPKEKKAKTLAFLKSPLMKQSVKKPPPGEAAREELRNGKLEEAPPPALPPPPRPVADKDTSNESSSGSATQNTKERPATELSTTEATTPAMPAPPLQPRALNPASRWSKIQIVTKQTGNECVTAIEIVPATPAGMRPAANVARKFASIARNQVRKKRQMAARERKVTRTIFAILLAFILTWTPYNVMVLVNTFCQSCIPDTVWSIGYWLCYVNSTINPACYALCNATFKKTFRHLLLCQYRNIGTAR

[34] = test system: Rattus norvegicus; assay: CNS toxicity assessed as piloerection in rat at 9.4 mg/kg; assay type: organism-based; parameters: dose 9.4 mg/kg; details: in vivo

| SMILES | Drug uptake [1] [ng/g] | half-life [2] [h] | clearance [3] [mL/min/kg] | bioavailability [4] [%] | Vbeta [5] [L/kg] | Kp [6] | fraction unbound [8] | Kp [9] | fraction unbound [10] | fraction unbound [11] | Drug uptake [12] [ng/g] | Activity [7] | Activity [14] | Activity [25] | other results |
| --- | --- | --- | --- | --- | --- | --- | --- | --- | --- | --- | --- | --- | --- | --- | --- |
| Cc1c(-c2ccc3cc(CCN4CCC[C@H]4C)ccc3n2)cnn1-c1ccccn1 | 1659 | 2.4 | 19.7 | 75 | 4.1 | 23 |  |  |  |  |  |  |  |  |  |
| Cc1nc(N2CCCC2)ncc1-c1ccc2cc(CCN3CCC[C@H]3C)ccc2n1 | 718 | 4 | 24.2 | 98 | 8.5 | 16 |  |  |  |  |  | Active |  |  |  |
| CCOc1ccc(-n2ncc(-c3ccc4cc(CCN5CCC[C@H]5C)ccc4n3)c2C)nn1 | 3242 | 8.3 | 8.83 | 70 | 7.4 | 42 | 0.11 |  |  | 0.21 |  | Active | Active | Active |  |
| Cc1cc2ncc(-c3ccc4cc(CCN5CCC[C@H]5C)ccc4n3)c(C)n2n1 | 174 | 5.3 | 14 | 90 | 6.3 | 1.5 | 0.3 | 1.6 | 0.4 | 0.45 | 440 | Active | Active | Active | Activity [13]: Not Active; Activity [29]: Non-toxic; Activity [15]: Not Active; Cp [30]: 19.2 ng/mL; bioavailability [16]: 72%; Activity [17]: Toxic; inhibition at 10 µM [31]: 63%; inhibition [32]: 69%; inhibition [33]: 74%; Activity [18]: Not Active; inhibition [19]: 96%; Activity [20]: Not Active; Activity [34]: Toxic; solubility [21]: 8.7 mg/mL (≈ 22.6 mM); Activity [22]: Not Active; Activity [23]: Not Active; Activity [24]: Not Active; Activity [27]: Not Active; Activity [28]: Non-toxic |
| O=C(c1ccc(OCCCc2c[nH]cn2)cc1)C1CC1 |  |  |  |  |  |  |  |  |  |  |  | Active |  |  |  |

Now from value to compound, other results behind:

| Drug uptake [1] [ng/g] | half-life [2] [h] | clearance [3] [mL/min/kg] | bioavailability [4] [%] | Vbeta [5] [L/kg] | Kp [6] | fraction unbound [8] | Kp [9] | fraction unbound [10] | fraction unbound [11] | Drug uptake [12] [ng/g] | SMILES | Activity [7] | Activity [14] | Activity [25] | other results |
| --- | --- | --- | --- | --- | --- | --- | --- | --- | --- | --- | --- | --- | --- | --- | --- |
|  | 2 | 42.3 | 30 | 9.2 |  | 0.39 | 0.4 | 0.57 | 0.5 | 50 | Cc1nc2ncccc2cc1-c1ccc2cc(CCN3CCC[C@H]3C)ccc2n1 | Active |  |  |  |
|  | 1.7 | 61.7 | 58 | 9 |  | 0.38 | 1.8 | 0.42 | 0.5 | 425 | Cc1nn(C)cc1-c1ccc2cc(CCN3CCC[C@H]3C)ccc2n1 | Active | Active | Active | Activity [13]: Not Active; Activity [15]: Not Active; bioavailability [16]: 77%; Activity [17]: Toxic; Activity [18]: Not Active; inhibition [19]: 86%; Activity [20]: Not Active; solubility [21]: 21 mg/mL (≈ 62.8 mM); Activity [22]: Not Active; Activity [23]: Not Active; Activity [24]: Not Active; Cp [26]: 2.5 ng/mL; Activity [27]: Not Active; Activity [28]: Non-toxic |
| 1728 |  | 25 |  | 11.6 |  | 0.06 |  | 0.09 | 0.06 | 3082 | C[C@@H]1CCCN1CCc1cc2cc(-c3ccc(C#N)cc3)ccc2o1 |  |  |  |  |
